Laboratory results as given in ChEMBL document CHEMBL1926588, “Sulfur and selenium derivatives of quinazoline and pyrido[2,3-d]pyrimidine: synthesis and study of their potential cytotoxic activity in vitro” (Eur J Med Chem, 2012).

How the values were obtained:
MCF7 [1] = experiment: Induction of apoptosis in human MCF7 cells assessed as cell death at 10 uM after 12 hrs by TUNEL analysis (reference value: 6.02 +/- 0.85%); type: functional
MCF7 [2] = experiment: Cell cycle arrest in human MCF7 cells assessed as accumulation at subG1 phase at 15 uM after 24 hrs by propidium iodide staining-based flow cytometric analysis (reference value: 2.93 +/- 0.54%); type: functional
MCF7 [3] = experiment: Induction of apoptosis in human MCF7 cells assessed as cell death at 5 uM after 24 hrs by TUNEL analysis (reference value: 9.28 +/- 1.71%); type: functional
MCF7 [4] = experiment: Cell cycle arrest in human MCF7 cells assessed as accumulation at G0/G1 phase at 15 uM after 24 hrs by propidium iodide staining-based flow cytometric analysis (reference value: 51.83 +/- 5.64%); type: functional
MCF7 [5] = experiment: Cell cycle arrest in human MCF7 cells assessed as accumulation at G2/M phase at 15 uM after 12 hrs by propidium iodide staining-based flow cytometric analysis (reference value: 22.11 +/- 3.86%); type: functional
MCF7 [6] = experiment: Induction of apoptosis in human MCF7 cells assessed as cell death at 10 uM after 4 hrs by TUNEL analysis (reference value: 5.85 +/- 5.21%); type: functional
MCF7 [7] = experiment: Induction of apoptosis in human MCF7 cells assessed as cell death at 10 uM after 48 hrs by TUNEL analysis (reference value: 4.23 +/- 1.99%); type: functional
MCF7 [8] = experiment: Cell cycle arrest in human MCF7 cells assessed as accumulation at S phase at 15 uM after 24 hrs by propidium iodide staining-based flow cytometric analysis (reference value: 12.39 +/- 1.54%); type: functional
MCF7 [9] = experiment: Cell cycle arrest in human MCF7 cells assessed as accumulation at G0/G1 phase at 15 uM after 12 hrs by propidium iodide staining-based flow cytometric analysis (reference value: 57.34 +/- 1.64%); type: functional
MCF7 [10] = experiment: Induction of apoptosis in human MCF7 cells assessed as cell death at 10 uM after 24 hrs by TUNEL analysis (reference value: 9.82 +/- 2.62%); type: functional
MCF7 [11] = experiment: Induction of apoptosis in human MCF7 cells assessed as cell death at 20 uM after 24 hrs by TUNEL analysis (reference value: 9.56 +/- 1.38%); type: functional
MCF7 [12] = experiment: Cell cycle arrest in human MCF7 cells assessed as accumulation at G2/M phase at 15 uM after 4 hrs by propidium iodide staining-based flow cytometric analysis (reference value: 21.60 +/- 5.37%); type: functional
MCF7 [13] = experiment: Cell cycle arrest in human MCF7 cells assessed as accumulation at S phase at 15 uM after 4 hrs by propidium iodide staining-based flow cytometric analysis (reference value: 19.09 +/- 4.54%); type: functional
MCF7 [14] = experiment: Induction of apoptosis in human MCF7 cells assessed as cell death at 15 uM after 24 hrs by TUNEL analysis (reference value: 5.13 +/- 4.32%); type: functional
MCF7 [15] = experiment: Cell cycle arrest in human MCF7 cells assessed as accumulation at G2/M phase at 15 uM after 24 hrs by propidium iodide staining-based flow cytometric analysis (reference value: 32.37 +/- 7.73%); type: functional
MCF7 [16] = experiment: Cell cycle arrest in human MCF7 cells assessed as accumulation at subG1 phase at 15 uM after 12 hrs by propidium iodide staining-based flow cytometric analysis (reference value: 2.17 +/- 0.24%); type: functional
MCF7 [17] = experiment: Cell cycle arrest in human MCF7 cells assessed as accumulation at S phase at 15 uM after 12 hrs by propidium iodide staining-based flow cytometric analysis (reference value: 17.07 +/- 4.00%); type: functional
MCF7 [18] = experiment: Cell cycle arrest in human MCF7 cells assessed as accumulation at G0/G1 phase at 15 uM after 4 hrs by propidium iodide staining-based flow cytometric analysis (reference value: 49.38 +/- 4.74%); type: functional
MCF7 [19] = experiment: Induction of apoptosis in human MCF7 cells assessed as cell death at 1 uM after 24 hrs by TUNEL analysis (reference value: 6.12 +/- 1.61%); type: functional
MCF7 [20] = experiment: Cell cycle arrest in human MCF7 cells assessed as accumulation at subG1 phase at 15 uM after 4 hrs by propidium iodide staining-based flow cytometric analysis (reference value: 5.90 +/- 1.36%); type: functional
[21] = Cytotoxicity against human 184B5 cells after 72 hrs by MTT assay; type: cell-based; conditions: for GI50 at 72 h: 184B5 cells; for LC50 / TGI: 184b5, 72 h
Outline: (§1)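 MTT read-out after 72 h exposure at 37 °C in humidified 5% CO2, with five concentrations between 0.01 and 100. GI50 is 50% growth reduction versus untreated controls, TGI is complete growth inhibition, and LC50 is the concentration killing 50% of cells. Minimum three independent experiments.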

CCRF-CEM = experiment: Cytotoxicity against human CCRF-CEM cells after 72 hrs by MTT assay; type: functional; conditions: for CC50: read-out: LC50 (the source's name); outline: as §1
MCF7 [22] = experiment: Induction of apoptosis in human MCF7 cells assessed as cell death at 5 uM after 24 hrs by TUNEL analysis relative to control; type: functional
[23] = Cytotoxicity against human HTB-54 cells after 72 hrs by MTT assay; type: functional; conditions: HTB-54, 72 h; for CC50: read-out: LC50 (the source's name); outline: as §1
MCF7 [24] = experiment: Cytotoxicity against human MCF7 cells after 72 hrs by MTT assay; type: functional; conditions: MCF7, 72 h; outline: as §1
HT-29 = experiment: Cytotoxicity against human HT-29 cells after 72 hrs by MTT assay; type: functional; conditions: HT-29, 72 h; for CC50: read-out: LC50 (the source's name); outline: as §1
MCF7 [25] = experiment: Induction of apoptosis in human MCF7 cells assessed as cell death at 20 uM after 24 hrs by TUNEL analysis relative to control; type: functional
MCF7 [26] = experiment: Induction of apoptosis in human MCF7 cells assessed as cell death at 10 uM by TUNEL analysis; type: functional, cell-based; conditions: TDE = time-dependent effect
[27] = Permeability of the compound across human Caco2 cells; type: ADME, cell-based; conditions: Caco-2, read-out: permeability
MCF7 [28] = experiment: Selectivity ratio of GI50 for human 184B5 cells to GI50 for human MCF7 cells
Outline: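 Selectivity ratio is GI50 on non-tumoral 184B5 mammary cells divided by GI50 on MCF-7. Both come from the 72 h MTT assay. Ratio 3–6 means moderate selectivity, >6 high, and otherwise non-selective.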

[29] = Cytotoxicity against human BEAS2B cells after 72 hrs by MTT assay; type: cell-based, BEAS-2B; conditions: for GI50 at 72 h: BEAS2B cells; for LC50 / TGI: beas-2b, 72 h; outline: as §1

Row | Compound | Activity (MCF7 [1]) [%] | Activity (MCF7 [2]) [%] | Activity (MCF7 [3]) [%] | Activity (MCF7 [4]) [%] | Activity (MCF7 [5]) [%] | GI50 at 72 h [21] [µM] | LC50 [21] [µM] | TGI [21] [µM] | GI50 (CCRF-CEM) [µM] | TGI (CCRF-CEM) [µM] | CC50 (CCRF-CEM) [µM] | GI50 [23] [µM] | TGI [23] [µM] | CC50 [23] [µM] | GI50 (MCF7 [24]) [µM] | LC50 (MCF7 [24]) [µM] | TGI (MCF7 [24]) [µM] | GI50 (HT-29) [µM] | TGI (HT-29) [µM] | CC50 (HT-29) [µM] | other results
1 | CC[C@@]1(O)C(=O)OCc2c1cc1n(c2=O)Cc2cc3ccccc3nc2-1 [CAMPTOTHECIN] | 11.36 | 3.05 | 13.42 | 58.52 | 20.21 |  |  |  |  |  |  |  |  |  |  |  |  |  |  |  | Activity (MCF7 [6]): 6.71%; Activity (MCF7 [7]): 46.12%; Activity (MCF7 [8]): 15.27%; Activity (MCF7 [9]): 59.5%; Activity (MCF7 [10]): 18.67%; Activity (MCF7 [11]): 17.59%; Activity (MCF7 [12]): 23.38%; Activity (MCF7 [13]): 18.36%; Activity (MCF7 [14]): 21.21%; Activity (MCF7 [15]): 20.25%; Activity (MCF7 [16]): 3.06%; Activity (MCF7 [17]): 16.24%; Activity (MCF7 [18]): 47.24%; Activity (MCF7 [19]): 17.42%; Activity (MCF7 [20]): 5.39%
2 | [SeH]c1nc([SeH])c2ccccc2n1 | 12.26 | 3.46 | 16.32 | 47.77 | 25.63 | 0.49 | 6.63 | 2.5 | 2.99 | 6.01 | 9.03 | 5.98 | 65.9 | > 100 | 2.92 | > 100 | 22.9 | 8.98 | 45.2 | 87.9 | Activity (MCF7 [6]): 6.01%; Activity (MCF7 [7]): 58.31%; Activity (MCF7 [8]): 15.75%; Activity (MCF7 [9]): 56.21%; Activity (MCF7 [10]): 27.29%; Activity (MCF7 [11]): 87.55%; Activity (MCF7 [12]): 21.21%; fold change (FC) (MCF7 [22]): 1.7; Activity (MCF7 [13]): 23.29%; Activity (MCF7 [14]): 76.82%; Activity (MCF7 [15]): 34.67%; Activity (MCF7 [16]): 2.37%; Activity (MCF7 [17]): 18.36%; fold change (FC) (MCF7 [25]): 9; Activity (MCF7 [26]): tde; Papp [27]: 4.67 ×10⁻⁶ cm/s; Activity (MCF7 [18]): 52.09%; Activity (MCF7 [19]): 2.76%; Activity (MCF7 [20]): 3.98%
3 | CCCCCSc1nc(O)c2ccccc2n1 |  |  |  |  |  | > 100 | > 100 | > 100 | 52.1 | 86 | > 100 | 30.4 | > 100 | > 100 | 7.82 | > 100 | 81.4 | 74.6 | > 100 | > 100 | RatioGI50 (MCF7 [28]): >12; GI50 at 72 h [29]: 51.4 µM; LC50 [29]: > 100 µM; TGI [29]: > 100 µM
4 | CCCCC[Se]c1nc(NCc2ccccc2)c2ccccc2n1 | 13.39 | 3.28 | 14.37 | 46.97 | 25.83 | 70.9 | > 100 | > 100 | 34.5 | 72.5 | > 100 | 37.7 | 81.1 | > 100 | 0.05 | 99.4 | 47.1 | 72.7 | > 100 | > 100 | Activity (MCF7 [6]): 8.11%; Activity (MCF7 [7]): 14.91%; Activity (MCF7 [8]): 12.2%; Activity (MCF7 [9]): 55.3%; RatioGI50 (MCF7 [28]): 1418; Activity (MCF7 [10]): 30.13%; Activity (MCF7 [11]): 30.95%; Activity (MCF7 [12]): 28.5%; Activity (MCF7 [13]): 16.66%; Activity (MCF7 [14]): 24.88%; Activity (MCF7 [15]): 34.79%; Activity (MCF7 [16]): 2.13%; Activity (MCF7 [17]): 17.01%; Papp [27]: 5.6 ×10⁻⁶ cm/s; Activity (MCF7 [18]): 46.24%; Activity (MCF7 [19]): 3.84%; Activity (MCF7 [20]): 4.42%; GI50 at 72 h [29]: 44.1 µM; LC50 [29]: > 100 µM; TGI [29]: > 100 µM
5 | CSc1ccc(CNc2nc(SC)nc3ncccc23)cc1 | 11.51 | 2.97 | 13.7 | 52.91 | 22.99 | 0.19 | 5.64 | 1.14 | 5.35 | 16.8 | 59 | 3.28 | 14.8 | 63.6 | 0.05 | 9.13 | 4.37 | 4.32 | 7.03 | 8.75 | Activity (MCF7 [6]): 5.26%; Activity (MCF7 [7]): 11.66%; Activity (MCF7 [8]): 11.04%; Activity (MCF7 [9]): 55.42%; Activity (MCF7 [10]): 25.95%; Activity (MCF7 [11]): 22.63%; Activity (MCF7 [12]): 23.88%; Activity (MCF7 [13]): 18.02%; Activity (MCF7 [14]): 23.95%; Activity (MCF7 [15]): 30.2%; Activity (MCF7 [16]): 2.24%; Activity (MCF7 [17]): 19.35%; Papp [27]: 4.4 ×10⁻⁶ cm/s; Activity (MCF7 [18]): 50.42%; Activity (MCF7 [19]): 3.4%; Activity (MCF7 [20]): 3.88%; GI50 at 72 h [29]: 0.6 µM; LC50 [29]: 8.47 µM; TGI [29]: 3.77 µM
6 | C[Se]c1nc([Se]C)c2ccccc2n1 |  |  |  |  |  | 71.5 | > 100 | > 100 | 31.2 | 54.9 | 78.5 | 26.6 | 84.2 | > 100 | 5.97 | > 100 | 50.7 | 7.46 | 33.8 | 76.8 | RatioGI50 (MCF7 [28]): 12
